Data: ChEMBL document CHEMBL1649116, “Chloroquine is grossly overdosed and overused but well tolerated in Guinea-bissau” (Antimicrob Agents Chemother, 2009)

What was measured:
Homo sapiens [1] = organism: Homo sapiens; assay: Toxicity in malaria patient assessed as vomiting on day 1 after treatment at quartile 1 of compound concentration; assay type: organism-based; details: in vivo
How it was run: (§1)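 Mothers or guardians were questioned at each follow-up visit about the child's symptoms and drug intake. Children were grouped into quartiles by whole-blood chloroquine concentration 1 day after the end of treatment. Symptom frequency is given as n/N (%), and vomiting duration in days. Trend across quartiles was tested with the nonparametric test for trend.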

Homo sapiens [2] = organism: Homo sapiens; assay: Toxicity in malaria patient assessed as vomiting on day 1 after treatment at quartile 2 of compound concentration; assay type: organism-based; details: in vivo; how it was run: as §1
Homo sapiens [3] = organism: Homo sapiens; assay: Toxicity in malaria patient assessed as vomiting on day 1 after treatment at quartile 3 of compound concentration; assay type: organism-based; details: in vivo; how it was run: as §1
Homo sapiens [4] = organism: Homo sapiens; assay: Toxicity in malaria patient assessed as vomiting on day 1 after treatment at quartile 4 of compound concentration; assay type: organism-based; details: in vivo; how it was run: as §1
Homo sapiens [5] = organism: Homo sapiens; assay: Toxicity in malaria patient assessed as diarrhea on day 1 after treatment at quartile 1 of compound concentration; assay type: organism-based; details: in vivo; how it was run: as §1
Homo sapiens [6] = organism: Homo sapiens; assay: Toxicity in malaria patient assessed as diarrhea on day 1 after treatment at quartile 2 of compound concentration; assay type: organism-based; details: in vivo; how it was run: as §1
Homo sapiens [7] = organism: Homo sapiens; assay: Toxicity in malaria patient assessed as diarrhea on day 1 after treatment at quartile 3 of compound concentration; assay type: organism-based; details: in vivo; how it was run: as §1
Homo sapiens [8] = organism: Homo sapiens; assay: Toxicity in malaria patient assessed as diarrhea on day 1 after treatment at quartile 4 of compound concentration; assay type: organism-based; details: in vivo; how it was run: as §1
Homo sapiens [9] = organism: Homo sapiens; assay: Toxicity in malaria patient assessed as duration of vomiting at quartile 1 of compound concentration; assay type: organism-based; details: in vivo; how it was run: as §1
Homo sapiens [10] = organism: Homo sapiens; assay: Toxicity in malaria patient assessed as duration of vomiting at quartile 2 of compound concentration; assay type: organism-based; details: in vivo; how it was run: as §1
Homo sapiens [11] = organism: Homo sapiens; assay: Toxicity in malaria patient assessed as duration of vomiting at quartile 3 of compound concentration; assay type: organism-based; details: in vivo; how it was run: as §1
Homo sapiens [12] = organism: Homo sapiens; assay: Toxicity in malaria patient assessed as duration of vomiting at quartile 4 of compound concentration; assay type: organism-based; details: in vivo; how it was run: as §1
[13] = Plasma protein binding in healthy human; assay type: ADME, cell-free; details: read-out: PPB
[14] = Drug level in malaria patient whole blood on day 4; assay type: ADME, tissue-based; details: human, read-out: Drug uptake
How it was run: (§2)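 Observational study of 102 children in Guinea-Bissau given chloroquine unsupervised under routine prescribing, usually split into two to three daily doses of 6.6 mg kg−1. Whole blood was drawn 1, 4 and 14 days after the last reported dose for chloroquine and desethylchloroquine analysis. Values are medians with interquartile range, in nM.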

[15] = Drug level in malaria patient whole blood on day 1; assay type: ADME, tissue-based; details: human, read-out: Drug uptake; how it was run: as §2
[16] = Drug level in malaria patient whole blood on day 14; assay type: ADME, tissue-based; details: human, read-out: Drug uptake; how it was run: as §2
[17] = Volume of distribution in malaria patient; assay type: ADME, organism-based; details: human, in vivo
[18] = Drug level in malaria patient whole blood assessed as desethychloroquine level on day 1; assay type: ADME, tissue-based; details: human, read-out: Drug uptake; how it was run: as §2
[19] = Drug level in malaria patient whole blood assessed as desethychloroquine level on day 4; assay type: ADME, tissue-based; details: human, read-out: Drug uptake; how it was run: as §2
[20] = Drug level in malaria patient whole blood assessed as desethychloroquine level on day 14; assay type: ADME, tissue-based; details: human, read-out: Drug uptake; how it was run: as §2

SMILES	Activity (Homo sapiens [1])	Activity (Homo sapiens [2])	Activity (Homo sapiens [3])	Activity (Homo sapiens [4])	Activity (Homo sapiens [5])	Activity (Homo sapiens [6])	Activity (Homo sapiens [7])	Activity (Homo sapiens [8])	Time (Homo sapiens [9])	Time (Homo sapiens [10])	Time (Homo sapiens [11])	Time (Homo sapiens [12])	fraction unbound [13]	concentration [14]	concentration [15]	concentration [16]	Vd [17]	concentration [18]	concentration [19]	concentration [20]
CCN(CC)CCCC(C)Nc1ccnc2cc(Cl)ccc12 (stereo not given) [CHLOROQUINE]	25%	24%	14%	8%	42%	64%	33%	21%	1.4 days	1.1 days	0.5 days	0.5 days	0.5	0.626 µM	0.894 µM	0.204 µM	> 100 L/kg			
CCNCCCC(C)Nc1ccnc2cc(Cl)ccc12 (stereo not given) [DESETHYLCHLOROQUINE]																		0.638 µM	0.446 µM	0.181 µM
